ChEMBL document CHEMBL1255324, “Absence of amphotericin B-tolerant persister cells in biofilms of some Candida species” (2008)
In brackets after ≈: the same amount, converted by molar mass. Activity calls are given as the source filed them. The rule behind the calls is not given here.

How the values were obtained:
Candida tropicalis [1] = test: Antifungal activity against Candida tropicalis AAHB 73 stationary-phase planktonic cell assessed as cell killing after 24 hrs; assay type: functional, organism-based
Procedure, shortened: (§1)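 Planktonic cells grown at 37°C with shaking in YNB/50 mM glucose. Exponential phase was 8 h for C. krusei, C. albicans and C. tropicalis, 11 h for C. parapsilosis and 18 h for C. glabrata; stationary phase was 48 h. Washed cells at ~10^7 cells ml−1 got amphotericin B (5–100 μg ml−1) in MOPS-buffered (pH 7) YNB glucose, 24 h at 37°C. Viable counts by plating. Two experiments in duplicate.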

Candida albicans [2] = test: Antifungal activity against Candida albicans SC5314 biofilm assessed as cell killing at 100 ug/ml after 24 hrs; assay type: functional, organism-based
Procedure, shortened: (§2)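 PVC discs (0.8 cm) seeded with washed YNB/50 mM glucose-grown cells (OD520 0.8), adhered 1 h at 37°C, washed, and grown 48 h at 37°C in medium. Biofilms exposed 24 h at 37°C to amphotericin B (5–100 μg ml−1) in YNB glucose buffered to pH 7 with 0.165 M MOPS; drug-free controls. Cells scraped, vortexed, PBS-washed, viable counts on YNB/200 mM glucose agar. Two experiments in duplicate.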

Candida parapsilosis [3] = test: Antifungal activity against Candida parapsilosis AAHB 4479 exponential-phase planktonic cell assessed as cell killing after 24 hrs; assay type: functional, organism-based; procedure, shortened: as §1
Candida albicans [4] = test: Antifungal activity against Candida albicans GDH 2346 exponential phase planktonic cell assessed as cell killing at 5 ug/ml after 24 hrs; assay type: functional, organism-based; procedure, shortened: as §1
Pichia kudriavzevii [5] = test: Antifungal activity against Candida krusei Glasgow exponential-phase planktonic cell assessed as cell killing at 5 ug/ml after 24 hrs; assay type: functional, organism-based; procedure, shortened: as §1
Pichia kudriavzevii [6] = test: Antifungal activity against Candida krusei Glasgow stationary-phase planktonic cell assessed as cell killing after 24 hrs; assay type: functional, organism-based; procedure, shortened: as §1
Nakaseomyces glabratus = test: Antifungal activity against Candida glabrata AAHB 12 exponential-phase planktonic cell assessed as cell killing at 5 ug/ml after 24 hrs; assay type: functional, organism-based; procedure, shortened: as §1
Candida albicans [7] = test: Antifungal activity against Candida albicans SC5314 biofilm persisters at 100 ug/ml after 24 hrs; assay type: functional, organism-based; procedure, shortened: as §2
Pichia kudriavzevii [8] = test: Antifungal activity against Candida krusei Glasgow Biofilm assessed as resistant isolates after 24 hrs; assay type: functional
Procedure, shortened: (§3)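 Biofilms formed on 0.8 cm PVC discs. Standardized YNB/50 mM glucose-grown cells (OD520 0.8) adhered 1 h at 37°C, then grew 48 h at 37°C. Mature biofilms were exposed 24 h at 37°C to amphotericin B 5–100 μg ml−1 in YNB glucose buffered to pH 7 with 0.165 M MOPS; drug-free controls. Cells were scraped and vortexed off, washed in PBS, then viable counts were made by serial dilution and plating on YNB/200 mM glucose agar. Two independent experiments, each in duplicate.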

Candida tropicalis [9] = test: Antifungal activity against Candida tropicalis AAHB 73 exponential-phase planktonic cell assessed as cell killing at 5 ug/ml after 24 hrs; assay type: functional, organism-based; procedure, shortened: as §1
Candida parapsilosis [10] = test: Antifungal activity against Candida parapsilosis AAHB 4479 Biofilm assessed as resistant isolates after 24 hrs; assay type: functional; procedure, shortened: as §3
Candida albicans [11] = test: Antifungal activity against Candida albicans GDH 2346 stationary phase planktonic cell assessed as cell killing at 5 ug/ml after 24 hrs; assay type: functional, organism-based; procedure, shortened: as §1
Candida albicans [12] = test: Antifungal activity against Candida albicans GDH 2346 Biofilm assessed as resistant isolate at 100 ug/ml after 24 hrs; assay type: functional; procedure, shortened: as §3
Candida parapsilosis [13] = test: Antifungal activity against Candida parapsilosis AAHB 4479 stationary-phase planktonic cell assessed as cell killing after 24 hrs; assay type: functional, organism-based; procedure, shortened: as §1
Candida albicans [14] = test: Antifungal activity against Candida albicans SC5314 exponential/stationary phase planktonic cell assessed as cell killing at 100 ug/ml after 24 hrs; assay type: functional, organism-based; procedure, shortened: as §1
Candida albicans [15] = test: Antifungal activity against Candida albicans GDH 2346; assay type: functional
Candida albicans [16] = test: Antifungal activity against Candida albicans SC5314 exponential/stationary phase planktonic cell assessed as persisters at 100 ug/ml after 24 hrs; assay type: functional, organism-based; procedure, shortened: as §1

## C[C@@H]1[C@H](O)[C@@H](C)/C=C/C=C/C=C/C=C/C=C/C=C/C=C/[C@H](O[C@@H]2O[C@H](C)[C@@H](O)[C@H](N)[C@@H]2O)C[C@@H]2O[C@](O)(C[C@@H](O)C[C@@H](O)[C@H](O)CC[C@@H](O)C[C@@H](O)CC(=O)O[C@H]1C)C[C@H](O)[C@H]2C(=O)O [AMPHOTERICIN B]
Candida tropicalis [1]
  Activity: inactive
Candida albicans [2]
  Activity: Active
Candida parapsilosis [3]
  Activity: inactive
Candida albicans [4]
  Activity: Active
Pichia kudriavzevii [5]
  Activity: Active
Pichia kudriavzevii [6]
  Activity: inactive
Nakaseomyces glabratus
  Activity: Active
Candida albicans [7]
  Activity: Active
Pichia kudriavzevii [8]
  Activity: 0.001%
Candida tropicalis [9]
  Activity: Active
Candida parapsilosis [10]
  Activity: 0.07%
Candida albicans [11]
  Activity: Active
Candida albicans [12]
  Activity: 0.01%
Candida parapsilosis [13]
  Activity: inactive
Candida albicans [14]
  Activity: Active
Candida albicans [15]
  MIC: 1.3 µg/mL (≈ 1.41 µM)
Candida albicans [16]
  Activity: Active
